Experimental data from ChEMBL document CHEMBL3271955, “Design, synthesis, and correlation analysis of 7-substituted 4-hydroxyquinoline-3-carboxylic acids as inhibitors of cellular respiration” (J Med Chem, 1977).

How the values were obtained:
Ehrlich = experiment: Inhibition of respiration in mouse Ehrlich ascites cells after 30 mins incubation at 37 degC by whole cell model; format: functional, cell-based; details: 0.5 h, read-out: I50
Method in brief: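 Ehrlich ascites cells passaged weekly in Swiss white mice; fluid from 7-10 day tumors, saline-washed, held on ice at ~0.30 g/mL. Cells incubated in glucose-free phosphate Ringer with DMSO vehicle or DMSO plus inhibitor, 30 min at 37 °C. O2 uptake read by oxygen electrode. At least four concentrations in triplicate; I50 by least squares of % inhibition vs concentration.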

[1] = biological target: T1, Malate dehydrogenase, mitochondrial (Homo sapiens, UniProt P40926); experiment: Inhibition of malate dehydrogenase (unknown origin) by spectrophotometry; details: read-out: I50
T1 sequence (P40926 whole entry): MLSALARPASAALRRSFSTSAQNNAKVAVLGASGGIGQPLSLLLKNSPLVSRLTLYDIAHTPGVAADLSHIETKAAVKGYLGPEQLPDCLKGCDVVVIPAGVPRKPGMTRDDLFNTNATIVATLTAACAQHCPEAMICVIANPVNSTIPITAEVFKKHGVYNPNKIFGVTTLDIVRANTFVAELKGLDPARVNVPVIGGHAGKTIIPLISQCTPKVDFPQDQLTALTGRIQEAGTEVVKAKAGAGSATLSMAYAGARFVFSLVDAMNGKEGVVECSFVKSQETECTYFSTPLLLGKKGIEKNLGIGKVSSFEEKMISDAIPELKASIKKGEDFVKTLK
Method in brief: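 Malate dehydrogenase of unstated source diluted in pH 7.4 Tris to give 0.01-0.02 OD/min at 340 nm. Cuvette holds L-malate (2 mM stock), NAD+ (0.80 mM stock) and 0.05 M Tris pH 8.4, with inhibitor in Me2SO, at 25 °C. Reaction started with enzyme; NADH formation read at 340 nm. Four inhibitor levels in triplicate; I50 from least-squares dose-response line.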

[2] = Lipophilicity, log P of the compound; format: physicochemical; details: octanol/water

IC50 (Ehrlich) [µM]	IC50 [1] [µM]	logP [2]	SMILES
1300	2140	–	O=C(O)c1cnc2cc(S(=O)(=O)O)ccc2c1O
910	490	–	O=C(O)c1cnc2cc(O)ccc2c1O
470	480	–	CN(C)c1ccc2c(O)c(C(=O)O)cnc2c1
5770	1070	–	O=C(O)c1ccc2c(O)c(C(=O)O)cnc2c1
580	1890	–	O=C(O)c1cnc2cc([N+](=O)[O-])ccc2c1O
3400	950	–	NS(=O)(=O)c1ccc2c(O)c(C(=O)O)cnc2c1
790	910	–	CC(=O)c1ccc2c(O)c(C(=O)O)cnc2c1
15	5	–	O=C(O)c1cnc2cc(OCc3ccc(Cl)c(Cl)c3)ccc2c1O
38	32	–	O=C(O)c1cnc2cc(OCc3ccccc3)ccc2c1O
1060	–	0.23	O=C(O)c1cnc2ccccc2c1O
5820	740	–	NC(=O)c1ccc2c(O)c(C(=O)O)cnc2c1
1790	660	–	CS(=O)(=O)c1ccc2c(O)c(C(=O)O)cnc2c1
140	3620	–	O=C(O)c1cnc2cc(Cl)ccc2c1O
500	10600	–	O=C(O)c1cnc2cc(F)ccc2c1O
520	–	–	COc1ccc2c(O)c(C(=O)O)cnc2c1
